System: MS2 coat protein
Test: apparent Kd, MS2 coat protein; higher = weaker binding; RNA-MaP array; FMN 200 µM where present
Outline: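 Green signal was scaled to red-channel RNA signal and control-cluster median Fmax, and the apparent Kd was taken as the median of filtered per-cluster binding-curve fits. The binding series used SNAP-549-labelled MS2 coat protein from 0.7 or 1.5 nM, doubling to 3 µM, on designs transcribed by stalled E. coli RNA polymerase on Illumina sequencing-chip clusters. Each series ran without and then with constant ligand in 100 mM Tris-HCl pH 7.5, 80 mM KCl, 4 mM MgCl2, BSA, DTT, yeast tRNA and Tween-20.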

[1] = designed as: ON switch for flavin mononucleotide, no ligand
[2] = ligand present: flavin mononucleotide, designed as: ON switch for flavin mononucleotide
[3] = designed as: OFF switch for flavin mononucleotide, no ligand
[4] = ligand present: flavin mononucleotide, designed as: OFF switch for flavin mononucleotide

Sequence	apparent Kd [1] [nM]	apparent Kd [2] [nM]	apparent Kd [3] [nM]	apparent Kd [4] [nM]
AGUAAGAUGCAGAAGGUGUUAGCUAGAGCUACGACAUGAGGAUCACCCAUGUACUAGAAACAGUACAAGGAUAUGCAUCUUACA	18.1	6.28		
AUCAGCUCGUCAGGAUAUACGUCACUGCGUCAGCAGUGUGGUAAGAUCACAUGAGGAUCACCCAUGUAGAAGGGACGAACUGAU			13.6	292
AGCGAGGUAGGAUAUACAUGAGGAUCACCCAUGUGCUUGCAUGGCGUGGAACAUCGUAGUAGAAGGGCCGCGCC			20.4	40.2
ACAUGAGGAUCACCCAUGUUCGUCGCGUUGUGUCGCGAGUCUGAGGAUAUCGAGGUGGGUUUUGUUGAGAAGGCGGGCCCGUGU	129	151		
AUCGUUGGAGGAUAUGCUUGGAAAAAAAAAAAAAAAAAAAAACAUGAGGAUCACCCAUGUAGAAGGUCAAUGGA			52.6	47.2
AUGCCUUAUGUAGGAUAUGCAUAGCGUUGCUAUGCAGAAGGACAUGAGGAUCACCCAUGUAUGUAUUCCAUACAUAUCUGGCAU			26.8	343
AUCAGCUCGUCAGGAUAUACGUCACUGCGUCCGCAGUGUGGUAAGAUCACAUGAGGAUCACCCAUGUAGAAGGGACGAGCUGAU			13.8	264
GUAGAACAUGAGGAUCACCCAUGUGAGGGCGCAUGAGGAUAUGUCCGUACCUAGCAUACGAUAGAAGGCAUGGUGC	38.7	27.4		
AGAAAUUAGUGAGGAUAUGCAUAAUAUUUAGCUGCAGAAGGCACGGACCACAAGACAUGAGGAUCACCCAUGUGGAAUAUAGAU			20.1	23.4
CACUGCAUGUAAGGAUAUCGACUGGAUAACAGUCGAGAAGGUACAUGAGGAUCACCCAUGUAAAUAAUAAUAAAUAAAGCAGUG			15.1	25.1
UCCUUACAUGAGGAUCACCCAUGUCAGGAUAUCUCCACACUGCGCUUGCGCAGUGUAUAGAGAAGGGACGGGCU			34.2	26.2
UAAACGUUCUAGAAGGUGCUUUUGUUAAACAAGCAAGGAUAUAGACAUGAGGAUCACCCAUGUCUUUAAGACAUCGACAUACUU			7.91	8.63
CAAAGGGAAGGAUAUACAUCAGGCGACCUGGUGGGCACCUAACAUGAGGAUCACCCAUGUAGAAGGUCCAGGGA			22.4	14.9
AUUUGAAGGUAGAAGGGUGACAUGAGGAUCACCCAUGUGCGAGCAUCGGACGAAGAUGGCUCGCCACAGGAUAUACCUUCAAAU	36.7	46.3		
UGGUACUACGGAGGAUAUGGGAAGAUACAUGAGGAUCACCCAUGUUUAAGAAUGCCGAGAGGCAACUAGAAGGCCCUAGUACCU	401	25.2		
ACGUGUUAUACAGGAUAUGUUUAGGUACAAUCAUCCAGAUAUUAAUUUAUAACAGAAGGGUAAACAUGAGGAUCACCCAUGUCA			18.4	15.1
GUCGGAAACGACAAACGUAGCAUACGAGAAGGCUGAUCCGCGACAUGAGGAUCACCCAUGUAGUUAGAGGAUAUUGGAUGCUAC	81.7	17.3		
GUCGGAAACGACAAUGAUAGGACUGAGGAUAUACAUAAGUAAGUCCUUACAUGAGGAUCACCCAUGUAGAAGGCAGUCCUAUCU			43.9	502
CCGGGCUAGGAGAAGGGCUAGAGUGUGAUAUAUUUGCCCGCGAGCACAUGAGGAUCACCCAUGUAGCAGGAUAUCCAAGCCGGU			7.25	21.2
GGUUGGCGAGGAUAUACAUGAGGAUCACCCAUGUGGUCCUGUGGCUGGUCAAAACUUUGUAGAAGGCGCGGGUC			83.1	101
AGCUGUGGCCGAGGAUAUCUGAAAACUCAAACCGAAAUAUAAUCGGACAUGAGGAUCACCCAUGUAGAGAAGGCGGUCUCAGCA			53	117
AAUUUACAUGAGGAUCACCCAUGUGAGGAUAUAUAUAUAUGUUUGUUAUUGCGUGUGUGUAGAAGGCGCGUGAU			17.6	16.3
AAUCCACAUGAGGAUCACCCAUGUGAGGAUAUGAUACUAUGUACUUCGGUACAUAGUAUCAGAAGGCACAAAGG			54.8	99.6
AGAUUCAUGGCCCGUUCGGGCUCACAUGAGGAUCACCCAUGUGAGGAUAUGAUGUACCUGAUUCAUCAGAAGGCGCAUGCGAAA			7.69	20.8

Sequence	apparent Kd [1] [nM]	apparent Kd [2] [nM]	apparent Kd [3] [nM]	apparent Kd [4] [nM]
UCGCGGGAGCAGAAGGGAUAGGCCUAUUGUCGUGGAGUCUACACUUAACAUGAGGAUCACCCAUGUCAGGAUAUGCCCACGCGA			8.8	10.6
AGUGUGUGGCAGGAUAUUCUGUUGGUUCGGGCAGAAGAAGGGUCUACAUGAGGAUCACCCAUGUAAGCGGUUGA			205	486
AGUCGGAGCAGAGGAUAUAUACAUGAGGAUCACCCAUGUAAAUGAAUGAGCUGGAAACAGCAUGUAUAGAAGGCUGCUCCGACA			113	303
GUGUACGGAGGAUAUAUAUGGGCAGGCUGACCUGCAGCUUCACAUGAGGAUCACCCAUGUAGAAGGCUGUACAC			41.9	224
GGUCCACAUGAGGAUCACCCAUGUUAGGAUAUCUCGCCCGAGCCCAUAUGGGCCAGGCAGAGAAGGAAUGUGAA			23.7	23.5
AUUAUGUUAGGAUAUGCUUAUGGUGGAUAGUCCAAUAUGAUGCAGAAGGGACAUGAGGAUCACCCAUGUACUGA			24.9	27.3
AUUUUUAAGGUAGGAUAUAGUAUAAUGGUUUAAUUAGAAGGAUCUCACAUGAGGAUCACCCAUGUAAUAGGAUUACCCAUGUAU			38.8	26.8
AACCUAAAACAGAAGGCCAAAUACAUGAGGAUCACCCAUGUCGAAUCAUGGAGGAUAUGUUAUUAAUUACUCGCAGAUGAGUGC	70	7.49		
AUAGUAGAAGUGAGGAUAUCGUAGAUUUUAGGAAACGAGAAGGCACAUGAGGAUCACCCAUGUAAGAUGGAGGU			280	298
UGAUACUAAGAGAAGGUUCAAACUACAUAUUACAUACAUGAGGAUCACCCAUGUUGGUGAAUAAGAAAGGAUAUUUUACUAUAU			25.7	21.6
GGGCUGCGACGCAGCCCAACAAAACAUGAGGAUCACCCAUGUCAGGAUAUACCGAUGCAGCAUCUGUAGAAGGGACAGAUCCAA			90.4	92.4
GGGUACGUUUCGUAGCAGUGUCAUCGAGAAGGCCCUGACAUGAGGAUCACCCAUGUUGUUACAUGGGAGGAUAUCGAUGAUUUU	19.1	6.06		
UUUUAACAUGAGGAUCACCCAUGUGAGGAUAUCGAAAUUUAUAUUAAUAUUAAUAAAACGAGAAGGCACAUUUU			82.2	90.1
CAUUAAUUAAUUAGUUUAUACAUACAGGAUAUGUUACAUGAGGAUCACCCAUGUUUACAUGGGAUACAGAAGGGUAAAUAAAGA			477	310
CUGUGACGGUGCGCAAGUGGACGUAGAAGGCUCACAUGAGGAUCACCCAUGUGGGCCUGCGAGUGAGAGGAUAUACGUUCGUGC			5.28	5.56
GCCGAGUGAGGAUAUAGCCAGGUUCGAUAAGGUCGAAUCGGCUAGAAGGCACAUGAGGAUCACCCAUGUGGGUA			225	449
AAUUAUUAUUGAGGAUAUCGUAUUGAAAUAAUAUGAGAAGGCGGGAUAAACAUGAGGAUCACCCAUGUGAGCCUGAUGCUUGUG			16.6	16.3
UGGUACUAGGGAGGAUAUGGGAAGAUACAUGAGGAUCACCCAUGUUUAAGAAUGCGGAGAGGCAACUAGAAGGCCCUAGUACCU	351	18.9		
ACCGAAUGAACAUGAGGAUCACCCAUGUACACGAAAGUGAAUGAGGAUAUCGAUAGCAAAGCUAUCGAGAAGGCAUGGGUCGGU	565	144		
UCCGCCAAAGGAUAUACUGGGCGUUAAAAUCCUCUUAAAAGACAUGAGGAUCACCCAUGUAGAAGGUUGAGGAA			209	575
CGCACUAUACAUGAGGAUCACCCAUGUUAUUAUGAGAUAGUCAGAAGGCAUUGUUUGUGAAAUUAUGAGGAUAUGAAUAGUGCG	146	79.3		
GUGGCGGCCACAGGAUAUACCCGCGGUAGCCUGGUAGAAGGGUGGUCUCUCAGUCACAACAUGAGGAUCACCCAUGUAGAAAUC	25.8	35.5		
UGUGUAACGGAGGAUAUAGGACUUCAACGAAGACUAGAAGGCCGAACAUGAGGAUCACCCAUGUGGUCCUCCGU			11.9	14.9
AGCCACAGAGGAUAUACAUACAUCCAGUGGUAAAGAAUACUACAUGAGGAUCACCCAUGUAGAAGGCUGUGGCA			25.3	145

Reference: the EternaBench riboswitch data
